Reference: ChEMBL document CHEMBL3259717, “Synthetic calanolides with bactericidal activity against replicating and nonreplicating Mycobacterium tuberculosis” (J Med Chem, 2014)
In brackets after ≈: the same amount, converted by molar mass. Activity calls are given as the source filed them. No cut-off for these calls is given here.

Key:
[1] = Cytotoxicity against human HepG2 cells assessed as decrease in ATP signal after 2 days by CellTiter-Glo assay; assay type: cell-based; conditions: read-out: LD50
Outline: (§1)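 HepG2 in DMEM with 10% FBS, pyruvate, glutamine, HEPES and nonessential amino acids, seeded 3000 cells/well in 384-well plates. Compound for 2 days at 1% final DMSO. ATP read by CellTiter-Glo luminescence. LD50 = 50% drop in ATP signal vs DMSO. SI = LD50/MIC90 against replicating Mtb.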

[2] = test system: Mycobacterium tuberculosis; assay: Antibacterial activity against replicating form of wild type Mycobacterium tuberculosis H37Rv assessed as growth inhibition after 7 days by high-throughput screening assay; assay type: functional; conditions: 168 h
Outline: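 Wild-type H37Rv in 7H9 with glycerol, tyloxapol, ADN, in 96-well plates. Set up as the 384-well screen: OD580 0.01 start, compound in DMSO, 7 days at 37 °C, 20% O2, 5% CO2. OD580 read; MIC90 = 90% growth inhibition vs DMSO control.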

[3] = test system: Mycobacterium tuberculosis; assay: Antibacterial activity against non-replicating form of wild type Mycobacterium tuberculosis H37Rv assessed as growth inhibition after 3 days by high-throughput screening assay; assay type: functional; conditions: 72 h
[4] = Selectivity index, ratio of LD50 for human HepG2 cells to MIC90 for replicating form of Mycobacterium tuberculosis H37Rv; assay type: toxicity, cell-based; conditions: read-out: Selectivity Index; outline: as §1
[5] = test system: Mycobacterium tuberculosis; assay: Antibacterial activity against replicating form of Mycobacterium tuberculosis MC2 6220 assessed as growth inhibition after 7 days by high-throughput screening assay; assay type: functional; conditions: MC2 6220, 168 h
Outline: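 Attenuated Mtb mc26220 ΔpanCDΔlysA in 7H9 with glycerol, tyloxapol, OADC, casein amino acids, 240 μg/mL L-lysine, 24 μg/mL pantothenate. Mid-log cells diluted to OD580 0.01 in 384-well plates, compound in DMSO, 7 days at 37 °C, 20% O2, 5% CO2. OD580 read; MIC90 = 90% growth inhibition vs DMSO.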

[6] = test system: Mycobacterium tuberculosis; assay: Antibacterial activity against non-replicating form of Mycobacterium tuberculosis MC2 6220 assessed as growth inhibition after 3 days by high-throughput screening assay; assay type: functional; conditions: MC2 6220, 72 h
Outline: (§2)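 Log-phase mc26220 washed in PBS/tyloxapol, resuspended in Sauton's-based NR medium (butyrate, 0.5 mM NaNO2, pH 5.0) at OD580 0.1. Compound exposure 3 days at 37 °C, 1% O2, 5% CO2. Then R medium added (5-fold dilution), 7 days outgrowth at 20% O2. OD580 read; MIC90 = 90% inhibition vs DMSO.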

[7] = Selectivity index, ratio of LD50 for human HepG2 cells to MIC90 for replicating form of Mycobacterium tuberculosis mc'2 6220; assay type: toxicity, cell-based; conditions: read-out: Selectivity Index; outline: as §1
[8] = test system: Mycobacterium tuberculosis; assay: Antibacterial activity against non-replicating form of Mycobacterium tuberculosis MC2 6220 assessed as growth inhibition after 7 days by high-throughput screening assay; assay type: functional; conditions: MC2 6220, 168 h; outline: as §2
[9] = test system: Mycobacterium tuberculosis; assay: Bactericidal activity against replicating form of wild type Mycobacterium tuberculosis H37Rv assessed as reduction of log10CFU at 0.6 ug/mL after 7 to 8 days; assay type: functional
Outline: (§3)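 Wild-type Mtb single-cell suspension at OD 0.01 (R) or 0.1 (NR, in NR medium, 1% O2) in 96-well plates with compound for 7 days. Serial dilution in 7H9-ADN, plated on 7H11 agar with glycerol and OADC for CFU.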

[10] = test system: Mycobacterium tuberculosis; assay: Bactericidal activity against non-replicating form of wild type Mycobacterium tuberculosis H37Rv assessed as reduction of log10CFU at 0.6 ug/mL after 7 to 8 days; assay type: functional; outline: as §3
[11] = test system: Mycobacterium tuberculosis; assay: Bactericidal activity against wild type Mycobacterium tuberculosis H37Rv infected in IFN-gamma-stimulated primary human monocyte-derived macrophages assessed as reduction of log10CFU at 1 ug/mL incubated for 7 days followed by compound washout measured after 3 weeks; assay type: functional
Outline: (§4)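 Monocytes from healthy donors isolated by CD14 selection. Differentiated 2 weeks in 40% human plasma with 0.5 ng/mL GM-CSF and TNF-alpha, 10% O2. Then 5 ng/mL IFN-gamma overnight, infected with wild-type Mtb at MOI 0.1. Compound added at 24 h, 1% DMSO final, 7 days. Viability inspected visually; lysed in 0.55% Triton-X and plated on 7H11/OADC for CFU.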

Escherichia coli = assay: Bactericidal activity against Escherichia coli at <= 25 ug/mL after 6 to 18 hrs; assay type: functional, organism-based
Outline: (§5)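 Log-phase cultures in their own media (M. smegmatis 7H9/glycerol/tyloxapol; E. coli, P. aeruginosa LB; S. aureus Mueller-Hinton; C. albicans YM) diluted to OD 0.01 in 96-well plates. Compound or DMSO added. Incubated 8−48 h with shaking at 37 °C (Candida at 30 °C). OD600 read.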

Staphylococcus aureus = assay: Bactericidal activity against Staphylococcus aureus ATCC 29213 at <= 25 ug/mL after 6 to 18 hrs; assay type: functional, organism-based; outline: as §5
Pseudomonas aeruginosa = assay: Bactericidal activity against Pseudomonas aeruginosa PAO1 at <= 25 ug/mL after 6 to 18 hrs; assay type: functional, organism-based; outline: as §5
Candida albicans = assay: Fungicidal activity against Candida albicans at <= 25 ug/mL after 6 to 18 hrs; assay type: functional, organism-based; outline: as §5
[12] = test system: Mycolicibacterium smegmatis; assay: Antibacterial activity against Mycobacterium smegmatis assessed as growth inhibition at 10 ug/mL after 24 to 48 hrs relative to control; assay type: functional; conditions: read-out: GI; outline: as §5
[13] = test system: Mycobacterium tuberculosis; assay: Bactericidal activity against wild type Mycobacterium tuberculosis H37Rv infected in IFN-gamma-stimulated primary human monocyte-derived macrophages assessed as reduction of log10CFU incubated for 7 days followed by compound washout measured after 3 weeks; assay type: functional; outline: as §4
[14] = test system: Mycobacterium tuberculosis; assay: Antimycobacterial activity against replicating form of Mycobacterium tuberculosis infected in African green monkey Vero cells assessed as growth inhibition; assay type: functional
[15] = Cytotoxicity against African green monkey Vero cells; assay type: cell-based; conditions: chlorocebus sabaeus, read-out: LD50 (the source's name)
[16] = Selectivity index, ratio of LD50 for African green monkey Vero cells to MIC for replicating form of Mycobacterium tuberculosis infected in African green monkey Vero cells; assay type: toxicity, cell-based; conditions: read-out: Selectivity Index

| SMILES | CC50 at 48 h [1] [µg/mL] | MIC90 [5] [µg/mL] | MIC90 [6] [µg/mL] | selectivity ratio [7] | also measured |
| --- | --- | --- | --- | --- | --- |
| CN1CCN(Cc2cc(=O)oc3c2c2c(c4oc([N+](=O)[O-])cc43)C=CC(C)(C)O2)CC1 | 3 (≈ 7.05 µM) |  |  |  | MIC90 [2]: 0.08 µg/mL (≈ 0.188 µM); MIC90 [3]: 0.3 µg/mL (≈ 0.705 µM); selectivity ratio [4]: 31 |
| CCCc1cc(=O)oc2c3c(cc(OCCN4CCOCC4)c12)O[C@H]([N+](=O)[O-])[C@H]3O | 2 (≈ 4.76 µM) |  |  |  | MIC90 [2]: 0.08 µg/mL (≈ 0.19 µM); MIC90 [3]: 0.08 µg/mL (≈ 0.19 µM); selectivity ratio [4]: 20 |
| CCCc1cc(=O)oc2cc(N3CCN(C(=O)C(C)CC)CC3)c3c(c12)OC(C)(C)C=C3 (centres undefined) | 22 (≈ 50.2 µM) | > 22 | > 22 | < 1 |  |
| CCCc1cc(=O)oc2cc(OCCN3CCCCC3)c3c(c12)OC(C)(C)C=C3 | > 20 | > 20 | > 20 |  | MIC90 [8]: 7 µg/mL (≈ 17.6 µM) |
| CCCc1cc(=O)oc2c3c(cc(OCCN4CCOCC4)c12)OC(C)([N+](=O)[O-])C3O (racemic) | > 100 | 100 (≈ 230 µM) | 100 (≈ 230 µM) | > 1 |  |
| CCCc1cc(=O)oc2c1c(OCCN1CCCC1)cc1oc([N+](=O)[O-])cc12 | 1 (≈ 2.59 µM) | < 0.2 | < 0.2 | > 5 |  |
| CCCc1cc(=O)oc2c1c(OCCN1CCOCC1)cc1oc([N+](=O)[O-])c(COC(C)=O)c12 | < 0.3 | 1 (≈ 2.11 µM) | 3 (≈ 6.32 µM) | < 0.3 |  |
| CCCc1cc(=O)oc2c1c1c(c3oc([N+](=O)[O-])cc32)C=CC(C)(C)O1 | 3 (≈ 8.44 µM) |  |  |  | MIC90 [2]: 0.3 µg/mL (≈ 0.844 µM); MIC90 [3]: 0.6 µg/mL (≈ 1.69 µM); selectivity ratio [4]: 8; log10cfu [9]: 3.1; log10cfu [10]: 2.6; log10cfu [11]: 1.8 |
| CCCc1cc(=O)oc2cc(OCC=C(C)C)c3c(c12)OC(C)(C)C=C3 | > 18 | > 18 | > 18 |  | MIC90 [8]: 2 µg/mL (≈ 5.64 µM) |
| O=C(OCCOc1cc2c(c3oc(=O)c4c(c13)CCCC4)[C@H](O)[C@@H]([N+](=O)[O-])O2)c1cnccn1 (racemic) | 0.4 (≈ 0.852 µM) | < 1 | < 1 | > 0.3 |  |
| O=[N+]([O-])C1Cc2ccccc2O1 (centres undefined) | 3 (≈ 18.2 µM) | 0.4 (≈ 2.42 µM) | 0.4 (≈ 2.42 µM) | 6 |  |
| CCCc1cc(=O)oc2c3c(cc(OCCN4CCOCC4)c12)O[C@H]([N+](=O)[O-])[C@H]3C(C)C (racemic) | > 22 | 22 (≈ 49.3 µM) | > 22 | > 1 |  |
| CCCc1cc(=O)oc2c1c1c(c3oc([N+](=O)[O-])cc32)CCC(C)(C)O1 | > 50 |  |  |  | MIC90 [2]: 0.6 µg/mL (≈ 1.68 µM); MIC90 [3]: 1 µg/mL (≈ 2.8 µM); selectivity ratio [4]: > 80; log10cfu [9]: 2.6; log10cfu [10]: 2.1; Activity (Escherichia coli): inactive; Activity (Staphylococcus aureus): inactive; Activity (Pseudomonas aeruginosa): inactive; Activity (Candida albicans): inactive; inhibition of growth at 10 µg/mL [12]: 20%; log10cfu [13]: 2 |
| Cc1c(F)c(=O)oc2c1c1c(c3oc([N+](=O)[O-])cc32)CCC(C)(C)O1 | > 50 | 0.8 (≈ 2.3 µM) | 2 (≈ 5.76 µM) | > 64 |  |
| CCCc1cc(=O)oc2c3c(c4c(c12)OC(C)(C)C=C4)O[C@H](C)[C@@H](C)[C@@H]3O [CALANOLIDE A] |  |  |  |  | MIC [14]: 3.1 µg/mL (≈ 8.37 µM); CC50 [15]: 7.6 µg/mL (≈ 20.5 µM); selectivity ratio [16]: 2.4 |
| Cc1c(F)c(=O)oc2c3c(c4c(c12)OC(C)(C)CC4)O[C@H]([N+](=O)[O-])[C@H]3O (relative stereo) | 13 (≈ 35.6 µM) | < 0.1 | < 0.1 | > 128 |  |
